Test results reported in ChEMBL document CHEMBL4330143, “Maximizing ER-α Degradation Maximizes Activity in a Tamoxifen-Resistant Breast Cancer Model: Identification of GDC-0927” (ACS Med Chem Lett, 2019).
pIC50: −log10 of the molar value. Calls of active or inactive are those of the source. No cut-off for these calls is given here.

Tests used:
[1] = Clearance in rat at 10 mg/kg, po daily for 3 days measured on day 3 post last dose; format: ADME, organism-based; conditions: in vivo
[2] = Oral bioavailability in rat at 10 mg/kg daily for 3 days measured on day 3 post last dose; format: ADME, organism-based; conditions: in vivo
Mus musculus = test: In vivo induction of ERalpha degradation in tumor of nude mouse xenografted with tamoxifen-resistant human MCF7 cells at 100 mg/kg, po daily for 28 days measured on day 28 post last dose; format: functional, organism-based
Procedure, shortened: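 Tamoxifen-resistant MCF-7 tumours grown subcutaneously in mice, with estradiol supplied from subcutaneous 0.72 mg estradiol pellets.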

[3] = Unbound fraction in mouse plasma; format: ADME, cell-free
Rattus norvegicus = test: In vivo inverse agonist activity at ERalpha in CD-IGS rat assessed as decrease in uterine weight at 10 mg/kg, po for 3 consecutive days measured at 24 hrs post last dose; format: functional, organism-based
Procedure, shortened: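 Rat uterine wet weight assay run in agonist mode, with no ethynyl estradiol added. Oral dosing at 10 mg/kg for 3 days. Uterine weights compared with those of vehicle-treated animals.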

[4] = target: T1, Mineralocorticoid receptor (Homo sapiens) (UniProt P08235); test: Agonist activity at MR (unknown origin) by transcriptional reporter assay
T1 sequence (whole entry): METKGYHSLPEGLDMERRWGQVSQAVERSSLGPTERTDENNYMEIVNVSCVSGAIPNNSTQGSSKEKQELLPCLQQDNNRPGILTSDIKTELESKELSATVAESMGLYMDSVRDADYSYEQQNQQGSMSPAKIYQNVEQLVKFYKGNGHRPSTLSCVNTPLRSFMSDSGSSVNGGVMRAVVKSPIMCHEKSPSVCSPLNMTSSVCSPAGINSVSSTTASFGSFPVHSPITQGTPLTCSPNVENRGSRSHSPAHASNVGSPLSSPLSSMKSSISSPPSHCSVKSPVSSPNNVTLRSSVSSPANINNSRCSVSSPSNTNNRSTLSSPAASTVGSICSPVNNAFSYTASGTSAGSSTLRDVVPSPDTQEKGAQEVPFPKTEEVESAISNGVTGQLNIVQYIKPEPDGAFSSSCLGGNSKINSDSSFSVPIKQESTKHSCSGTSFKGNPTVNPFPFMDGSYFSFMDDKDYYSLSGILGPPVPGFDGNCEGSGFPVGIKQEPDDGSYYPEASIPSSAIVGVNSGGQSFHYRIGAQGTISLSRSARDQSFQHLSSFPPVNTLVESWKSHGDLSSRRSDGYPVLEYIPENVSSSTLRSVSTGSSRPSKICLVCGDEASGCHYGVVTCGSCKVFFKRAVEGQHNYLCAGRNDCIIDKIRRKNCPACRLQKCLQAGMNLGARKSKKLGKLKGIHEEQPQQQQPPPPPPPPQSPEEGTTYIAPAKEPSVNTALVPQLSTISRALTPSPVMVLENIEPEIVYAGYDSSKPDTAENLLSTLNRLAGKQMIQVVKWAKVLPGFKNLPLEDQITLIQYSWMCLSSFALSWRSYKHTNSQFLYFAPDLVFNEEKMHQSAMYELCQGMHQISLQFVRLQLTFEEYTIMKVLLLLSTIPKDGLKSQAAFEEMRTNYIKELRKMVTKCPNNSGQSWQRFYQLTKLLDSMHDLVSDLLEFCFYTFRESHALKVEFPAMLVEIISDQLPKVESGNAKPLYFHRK

[5] = target: T2, Progesterone receptor (Homo sapiens) (UniProt P06401); test: Agonist activity at PR-B (unknown origin) by transcriptional reporter assay
T2 sequence (whole entry): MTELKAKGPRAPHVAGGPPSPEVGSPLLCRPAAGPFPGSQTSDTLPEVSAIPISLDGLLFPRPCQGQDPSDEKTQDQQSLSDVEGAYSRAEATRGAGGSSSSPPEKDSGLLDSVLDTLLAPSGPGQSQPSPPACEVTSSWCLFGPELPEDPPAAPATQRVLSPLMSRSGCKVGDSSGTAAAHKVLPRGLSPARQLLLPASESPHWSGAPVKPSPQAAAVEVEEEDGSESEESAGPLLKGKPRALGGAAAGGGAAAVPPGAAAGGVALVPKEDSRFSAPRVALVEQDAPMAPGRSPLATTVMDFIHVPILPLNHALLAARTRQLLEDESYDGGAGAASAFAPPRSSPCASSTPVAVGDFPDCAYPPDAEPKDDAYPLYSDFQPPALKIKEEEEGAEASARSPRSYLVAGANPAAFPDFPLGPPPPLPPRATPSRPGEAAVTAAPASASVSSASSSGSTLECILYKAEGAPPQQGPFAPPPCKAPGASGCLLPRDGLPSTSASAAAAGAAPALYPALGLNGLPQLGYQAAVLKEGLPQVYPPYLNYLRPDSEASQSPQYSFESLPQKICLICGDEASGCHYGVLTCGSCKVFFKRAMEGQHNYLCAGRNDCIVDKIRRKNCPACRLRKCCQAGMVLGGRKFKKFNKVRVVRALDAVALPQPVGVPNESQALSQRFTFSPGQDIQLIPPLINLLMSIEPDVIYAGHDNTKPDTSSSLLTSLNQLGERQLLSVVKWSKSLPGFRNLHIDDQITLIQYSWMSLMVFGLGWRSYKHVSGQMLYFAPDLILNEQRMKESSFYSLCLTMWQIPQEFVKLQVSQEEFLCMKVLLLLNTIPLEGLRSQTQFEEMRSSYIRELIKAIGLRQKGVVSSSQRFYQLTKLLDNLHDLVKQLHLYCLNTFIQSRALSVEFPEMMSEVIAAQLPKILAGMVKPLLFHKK

Cytochrome P450 1A2 = target: T3, Cytochrome P450 1A2 (Homo sapiens, UniProt P05177); test: Competitive inhibition of CYP1A2 (unknown origin); format: ADME
T3 sequence (P05177 whole entry): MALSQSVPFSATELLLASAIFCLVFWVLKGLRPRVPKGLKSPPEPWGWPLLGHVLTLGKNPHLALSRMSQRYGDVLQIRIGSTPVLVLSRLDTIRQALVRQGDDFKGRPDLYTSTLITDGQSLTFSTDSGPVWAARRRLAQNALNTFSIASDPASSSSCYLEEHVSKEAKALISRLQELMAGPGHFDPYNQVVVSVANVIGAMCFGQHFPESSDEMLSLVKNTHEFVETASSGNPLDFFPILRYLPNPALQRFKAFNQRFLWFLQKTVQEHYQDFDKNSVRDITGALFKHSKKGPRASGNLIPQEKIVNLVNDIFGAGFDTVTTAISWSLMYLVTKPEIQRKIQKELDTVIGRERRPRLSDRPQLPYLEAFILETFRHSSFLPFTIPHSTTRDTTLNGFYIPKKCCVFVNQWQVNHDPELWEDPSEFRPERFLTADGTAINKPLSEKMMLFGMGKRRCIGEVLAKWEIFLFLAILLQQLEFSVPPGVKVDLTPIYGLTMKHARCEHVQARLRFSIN

Cytochrome P450 2D6 = Cytochrome P450 2D6 (Homo sapiens, UniProt P10635); test: Competitive inhibition of CYP2D6 (unknown origin); format: ADME
Chain of Cytochrome P450 2D6 (P10635 whole entry): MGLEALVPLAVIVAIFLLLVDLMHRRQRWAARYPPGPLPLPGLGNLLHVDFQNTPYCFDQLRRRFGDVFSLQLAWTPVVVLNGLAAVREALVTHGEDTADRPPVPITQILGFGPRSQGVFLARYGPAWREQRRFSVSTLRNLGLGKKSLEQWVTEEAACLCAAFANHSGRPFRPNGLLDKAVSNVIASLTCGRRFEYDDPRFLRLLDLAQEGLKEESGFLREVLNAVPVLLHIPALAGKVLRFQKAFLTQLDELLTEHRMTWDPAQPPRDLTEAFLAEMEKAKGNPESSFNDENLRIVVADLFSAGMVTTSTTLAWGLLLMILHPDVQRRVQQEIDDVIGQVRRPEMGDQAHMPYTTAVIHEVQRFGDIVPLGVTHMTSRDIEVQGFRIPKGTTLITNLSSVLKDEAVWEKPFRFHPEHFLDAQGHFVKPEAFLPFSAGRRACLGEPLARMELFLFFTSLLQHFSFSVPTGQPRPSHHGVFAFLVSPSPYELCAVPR

Cytochrome P450 2C9 = Cytochrome P450 2C9 (Homo sapiens, UniProt P11712); test: Inhibition of CYP2C9 (unknown origin); format: ADME
Chain of Cytochrome P450 2C9 (P11712 whole entry): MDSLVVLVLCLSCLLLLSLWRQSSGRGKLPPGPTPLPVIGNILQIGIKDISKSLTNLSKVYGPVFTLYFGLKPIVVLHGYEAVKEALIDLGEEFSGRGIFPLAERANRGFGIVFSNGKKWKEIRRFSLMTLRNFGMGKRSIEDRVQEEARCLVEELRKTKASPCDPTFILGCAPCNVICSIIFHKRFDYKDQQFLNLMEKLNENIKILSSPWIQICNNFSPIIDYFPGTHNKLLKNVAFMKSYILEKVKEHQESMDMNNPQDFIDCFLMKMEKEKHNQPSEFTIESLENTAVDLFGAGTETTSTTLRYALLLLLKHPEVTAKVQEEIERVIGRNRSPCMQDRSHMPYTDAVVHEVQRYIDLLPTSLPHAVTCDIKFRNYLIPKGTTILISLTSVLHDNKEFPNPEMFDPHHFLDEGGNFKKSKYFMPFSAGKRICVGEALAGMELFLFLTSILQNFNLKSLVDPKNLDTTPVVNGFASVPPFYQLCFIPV

CC1=C(c2cccc(O)c2)[C@H](c2ccc(OCCN3CC(CF)C3)cc2)Oc2ccc(O)cc21
CL/F [1]: > 60 mL/min/kg
bioavailability [2]: 10%
Activity (Mus musculus): Active
Fu [3]: 1.9%
Activity (Rattus norvegicus): Active
Activity [4]: inactive
Activity [5]: inactive
pIC50 (Cytochrome P450 1A2): < 5.00
pIC50 (Cytochrome P450 2D6): < 5.00
pIC50 (Cytochrome P450 2C9): 5.49
